Measurements as given in ChEMBL document CHEMBL1629421, “Isochaihulactone analogues: synthesis and anti-proliferative activity of novel dibenzylbutyrolactones” (2010).

Tests used:
Type in all cases: functional
[1] = test system: MDA-MB-231; assay: Growth inhibition of human MDA-MB-231 cells at 25 ug/ml after 24 hrs by MTT colorimetric assay; conditions: MDA-MB-231, 24 h, read-out: GI
In short: (§1)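 Cells kept in RPMI 1640 with 10% FBS, 1% L-glutamine and penicillin-streptomycin at 37 °C, 5% CO2, and harvested with trypsin-EDTA. Seeded at 4 × 10⁴ cells/well, grown 24 h, then exposed to compound for 24 h at 37 °C. Medium replaced with phenol red-free medium, MTT (2 mg/ml) added for 4 h, formazan dissolved in isopropanol, A492 read. Inhibition taken versus untreated control wells; mean ± SD of three independent experiments.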

[2] = test system: MDA-MB-231; assay: Growth inhibition of human MDA-MB-231 cells at 50 ug/ml after 24 hrs by MTT colorimetric assay; conditions: MDA-MB-231, 24 h, read-out: GI; in short: as §1
[3] = test system: MCF7; assay: Growth inhibition of human MCF7 cells at 25 ug/ml after 24 hrs by MTT colorimetric assay; conditions: MCF7, 24 h, read-out: GI; in short: as §1
[4] = test system: MCF7; assay: Growth inhibition of human MCF7 cells at 50 ug/ml after 24 hrs by MTT colorimetric assay; conditions: MCF7, 24 h, read-out: GI; in short: as §1
[5] = test system: T47D; assay: Growth inhibition of human T47D cells at 25 ug/ml after 24 hrs by MTT colorimetric assay; conditions: read-out: GI; in short: as §1

Row | SMILES | inhibition of growth at 25 µg/mL [1] [%] | inhibition of growth at 50 µg/mL [2] [%] | inhibition of growth at 25 µg/mL [3] [%] | inhibition of growth at 50 µg/mL [4] [%] | inhibition of growth at 25 µg/mL [5] [%]
1 | O=C1OC[C@H](Cc2ccc3c(c2)OCO3)[C@H]1[C@H](O)c1ccc([N+](=O)[O-])cc1 | 17.9 | 20.1 | 24.6 | 17.9 | –
2 | O=C1OC[C@H](Cc2ccc3c(c2)OCO3)[C@H]1[C@H](O)c1ccccc1Cl | 34.8 | 47.3 | 15.8 | 7.5 | 50.2
3 | O=C1OC[C@H](Cc2ccc3c(c2)OCO3)[C@H]1[C@@H](O)c1ccccc1Cl | 19 | 26.4 | 8.5 | 31.9 | 52.9
4 | O=C1OC[C@H](Cc2ccc3c(c2)OCO3)[C@H]1Cc1ccccc1 | 26.2 | 36.2 | 17 | 46 | 61.9
5 | COc1ccc(C(O)[C@H]2C(=O)OC[C@@H]2Cc2ccc3c(c2)OCO3)cc1 (mixture of isomers) | 10.1 | 48.8 | 42.7 | 22.4 | –
6 | COc1cccc(C(O)[C@H]2C(=O)OC[C@@H]2Cc2ccc3c(c2)OCO3)c1 (mixture of isomers) | 14.5 | 41.9 | -3.8 | 12.2 | –
7 | COc1cc(C(O)[C@H]2C(=O)OC[C@@H]2Cc2ccc3c(c2)OCO3)cc(OC)c1OC (mixture of isomers) | -1.9 | 10.2 | 5.2 | 37.7 | 50.1
8 | O=C1OC[C@H](Cc2ccc3c(c2)OCO3)[C@H]1C(O)c1ccc([N+](=O)[O-])cc1 (mixture of isomers) | 22.5 | 29 | 7.2 | 38.8 | –
9 | O=C1OC[C@H](Cc2ccc3c(c2)OCO3)[C@H]1C(O)c1ccccc1[N+](=O)[O-] (mixture of isomers) | 7.9 | 35.1 | 21.9 | -0.2 | 38.1
10 | COc1cccc2c1C(=O)c1c(O)c3c(c(O)c1C2=O)C[C@@](O)(C(=O)CO)C[C@@H]3O[C@H]1C[C@H](N)[C@H](O)[C@H](C)O1 [DOXORUBICIN] | 57.9 | 48.8 | 54.6 | 31.8 | 60
11 | CC/C(=C(\c1ccccc1)c1ccc(OCCN(C)C)cc1)c1ccccc1 [TAMOXIFEN] | 58.6 | 67.7 | 65.7 | 25 | 67.8
